Experimental data from ChEMBL document CHEMBL4387722.

Assays:
[1] = target: T1, Phosphotyrosine protein phosphatase (Mycobacterium tuberculosis, UniProt A0A045ISB3); experiment: Inhibition of Mycobacterium tuberculosis His-tagged PtpB expressed in Escherichia coli Rosetta 2 (DE3) using pNPP as substrate after 30 mins by spectrophotometric method
T1 sequence (A0A045ISB3 whole entry): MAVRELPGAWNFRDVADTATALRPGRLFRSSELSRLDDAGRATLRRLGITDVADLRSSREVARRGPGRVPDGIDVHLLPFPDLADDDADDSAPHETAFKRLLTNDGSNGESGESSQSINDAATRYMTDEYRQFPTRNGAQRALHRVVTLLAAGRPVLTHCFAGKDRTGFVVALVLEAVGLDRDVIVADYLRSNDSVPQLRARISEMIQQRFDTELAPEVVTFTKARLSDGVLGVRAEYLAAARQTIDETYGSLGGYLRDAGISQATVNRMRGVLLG

[2] = target: T2, Tyrosine-protein phosphatase non-receptor type 1 (Homo sapiens, UniProt P18031); experiment: Inhibition of human PTPN1 expressed in Escherichia coli Rosetta 2 (DE3) using pNPP as substrate after 45 mins by spectrophotometric method
T2 sequence (P18031 whole entry): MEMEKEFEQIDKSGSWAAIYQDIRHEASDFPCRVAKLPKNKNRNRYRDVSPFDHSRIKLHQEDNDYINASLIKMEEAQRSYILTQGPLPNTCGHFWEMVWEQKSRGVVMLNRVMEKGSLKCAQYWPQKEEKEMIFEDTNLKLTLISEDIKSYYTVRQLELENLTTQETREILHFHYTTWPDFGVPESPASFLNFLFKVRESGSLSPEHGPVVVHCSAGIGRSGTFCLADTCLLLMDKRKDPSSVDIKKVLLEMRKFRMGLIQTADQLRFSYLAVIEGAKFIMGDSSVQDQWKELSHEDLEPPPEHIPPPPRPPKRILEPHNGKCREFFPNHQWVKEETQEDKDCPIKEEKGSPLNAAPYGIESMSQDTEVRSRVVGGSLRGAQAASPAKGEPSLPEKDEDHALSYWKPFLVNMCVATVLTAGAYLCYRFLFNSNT

[3] = target: T3, Tyrosine-protein phosphatase non-receptor type 2 (Homo sapiens, UniProt P17706); experiment: Inhibition of human PTPN2 expressed in Escherichia coli Rosetta 2 (DE3) using pNPP as substrate after 45 mins by spectrophotometric method
T3 sequence (P17706 whole entry): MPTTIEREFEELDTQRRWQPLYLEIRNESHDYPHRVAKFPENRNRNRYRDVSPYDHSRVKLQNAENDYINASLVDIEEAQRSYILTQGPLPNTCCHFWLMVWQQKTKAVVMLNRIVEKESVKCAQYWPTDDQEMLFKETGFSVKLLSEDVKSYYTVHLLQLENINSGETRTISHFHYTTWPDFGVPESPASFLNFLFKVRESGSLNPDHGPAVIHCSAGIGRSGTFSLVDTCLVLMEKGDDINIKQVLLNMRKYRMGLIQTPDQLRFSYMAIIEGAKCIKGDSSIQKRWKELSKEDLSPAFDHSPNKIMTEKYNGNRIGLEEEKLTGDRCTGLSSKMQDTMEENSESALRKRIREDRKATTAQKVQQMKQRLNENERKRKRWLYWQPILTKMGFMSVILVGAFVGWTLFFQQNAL

[4] = target: T4, Tyrosine-protein phosphatase non-receptor type 5 (Homo sapiens, UniProt P54829); experiment: Inhibition of human PTPN5 expressed in Escherichia coli Rosetta 2 (DE3) using pNPP as substrate after 45 mins by spectrophotometric method
T4 sequence (P54829 whole entry): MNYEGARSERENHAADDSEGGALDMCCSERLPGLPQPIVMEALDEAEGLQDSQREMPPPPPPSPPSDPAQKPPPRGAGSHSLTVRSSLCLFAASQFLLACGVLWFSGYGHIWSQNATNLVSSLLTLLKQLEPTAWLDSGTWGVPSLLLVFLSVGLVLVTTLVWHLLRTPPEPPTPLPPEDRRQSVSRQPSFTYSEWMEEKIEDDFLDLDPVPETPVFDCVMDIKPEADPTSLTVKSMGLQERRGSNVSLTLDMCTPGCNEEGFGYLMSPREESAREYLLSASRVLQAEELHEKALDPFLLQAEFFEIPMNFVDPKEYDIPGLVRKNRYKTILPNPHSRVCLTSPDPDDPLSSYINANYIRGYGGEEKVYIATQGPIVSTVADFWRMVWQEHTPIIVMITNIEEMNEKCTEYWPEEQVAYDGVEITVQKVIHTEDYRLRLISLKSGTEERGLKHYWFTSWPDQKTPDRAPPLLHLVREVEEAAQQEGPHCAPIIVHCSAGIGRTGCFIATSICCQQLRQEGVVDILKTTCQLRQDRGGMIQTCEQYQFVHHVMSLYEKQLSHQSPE

[5] = test system: Mycobacterium tuberculosis; experiment: Antitubercular activity against Mycobacterium tuberculosis H37Rv after 5 days at 200 uM relative to control; assay type: functional; conditions: 120 h
How it was run: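 M. tuberculosis grown in liquid culture with compound at a fixed 200 μM for 5 days. Growth inhibition expressed as percent of control.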

[6] = Inhibition of refolded rhodanese (unknown origin) preincubated with Escherichia coli GroEL/GroES for 60 mins by measuring rhodanese enzyme activity followed by compound addition by Fe(SCN)3 dye based spectrometric analysis; parameters: species or system Homo sapiens
[7] = target: T5, Malate dehydrogenase, mitochondrial (Sus scrofa, UniProt P00346); experiment: Inhibition of refolded pig heart mitochondrial MDH preincubated with Escherichia coli GroEL/GroES for 45 mins using sodium mesoxalate as substrate followed by compound addition and measured after 20 to 30 mins by spectrometric analysis
T5 sequence (P00346 whole entry): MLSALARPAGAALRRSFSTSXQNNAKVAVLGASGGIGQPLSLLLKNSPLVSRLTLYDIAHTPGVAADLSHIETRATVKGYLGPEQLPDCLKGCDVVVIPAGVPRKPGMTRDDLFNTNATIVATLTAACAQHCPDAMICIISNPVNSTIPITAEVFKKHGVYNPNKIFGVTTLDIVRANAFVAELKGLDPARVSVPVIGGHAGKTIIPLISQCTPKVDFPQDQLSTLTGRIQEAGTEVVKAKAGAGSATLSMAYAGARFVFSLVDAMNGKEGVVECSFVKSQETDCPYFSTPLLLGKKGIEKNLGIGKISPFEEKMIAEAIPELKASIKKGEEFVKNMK

[8] = target: T6, E. coli GroEL/ES (Escherichia coli, UniProt P0A6F5); experiment: Inhibition of Escherichia coli GroEL expressed in Escherichia coli DH5alpha/Escherichia coli GroES expressed in Escherichia coli BL21 (DE3) assessed as reduction in GroEL/GroES-mediated denatured rhodanese refolding by measuring rhodanese enzyme activity after 45 mins by Fe(SCN)3 dye based spectrometric analysis
[9] = target: T6, E. coli GroEL/ES; experiment: Inhibition of Escherichia coli GroEL expressed in Escherichia coliDH5alpha/Escherichia coli GroES expressed in Escherichia coli BL21 (DE3) assessed as reduction in GroEL/GroES-mediated denatured pig heart mitochondrial MDH refolding by measuring MDH enzyme activity using sodium mesoxalate as substrate after 20 to 40 mins by spectrometric analysis
[10] = target: HSP60/HSP10 (Homo sapiens, UniProt P10809); experiment: Inhibition of human HSP60 expressed in Escherichia coli Rosetta 2(DE3)/human HSP10 expressed in Escherichia coli Rosetta 2(DE3) pLysS cells assessed as reduction in HSP60/HSP10-mediated denatured pig heart mitochondrial MDH refolding by measuring MDH enzyme activity using sodium mesoxalate as substrate after 40 to 60 mins by spectrometric analysis
[11] = Cytotoxicity against human THLE3 cells assessed as reduction in cell viability after 48 hrs by Alamar blue assay; assay type: cell-based
How it was run: (§1)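 Alamar Blue viability read-out. Human liver (THLE-3) and kidney (HEK 293) cells incubated with compound for 48 h. Tested in dose-response to derive CC50.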

[12] = Cytotoxicity against human HEK293 cells assessed as reduction in cell viability after 48 hrs by Alamar blue assay; assay type: cell-based; how it was run: as §1
[13] = test system: Mycobacterium tuberculosis; experiment: Antitubercular activity against Mycobacterium tuberculosis H37Rv after 5 days; assay type: functional, organism-based; conditions: 120 h

T6 sequence (P0A6F5 whole entry, looked up): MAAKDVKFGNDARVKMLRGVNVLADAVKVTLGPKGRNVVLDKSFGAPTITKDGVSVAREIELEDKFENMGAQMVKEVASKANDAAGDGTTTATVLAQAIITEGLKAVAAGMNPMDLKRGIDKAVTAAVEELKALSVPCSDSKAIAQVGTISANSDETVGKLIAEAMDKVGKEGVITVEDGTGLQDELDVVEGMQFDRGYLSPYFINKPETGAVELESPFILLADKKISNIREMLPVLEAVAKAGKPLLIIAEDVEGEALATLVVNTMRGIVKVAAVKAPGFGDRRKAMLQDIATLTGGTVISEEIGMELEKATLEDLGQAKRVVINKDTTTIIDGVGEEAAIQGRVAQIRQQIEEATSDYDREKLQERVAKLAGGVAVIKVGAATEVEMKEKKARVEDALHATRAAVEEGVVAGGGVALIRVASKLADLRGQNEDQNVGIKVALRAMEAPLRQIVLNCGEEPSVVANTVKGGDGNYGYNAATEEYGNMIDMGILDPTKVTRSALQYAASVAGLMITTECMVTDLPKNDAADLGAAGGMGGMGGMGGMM
Sequence of HSP60/HSP10 (P10809 whole entry): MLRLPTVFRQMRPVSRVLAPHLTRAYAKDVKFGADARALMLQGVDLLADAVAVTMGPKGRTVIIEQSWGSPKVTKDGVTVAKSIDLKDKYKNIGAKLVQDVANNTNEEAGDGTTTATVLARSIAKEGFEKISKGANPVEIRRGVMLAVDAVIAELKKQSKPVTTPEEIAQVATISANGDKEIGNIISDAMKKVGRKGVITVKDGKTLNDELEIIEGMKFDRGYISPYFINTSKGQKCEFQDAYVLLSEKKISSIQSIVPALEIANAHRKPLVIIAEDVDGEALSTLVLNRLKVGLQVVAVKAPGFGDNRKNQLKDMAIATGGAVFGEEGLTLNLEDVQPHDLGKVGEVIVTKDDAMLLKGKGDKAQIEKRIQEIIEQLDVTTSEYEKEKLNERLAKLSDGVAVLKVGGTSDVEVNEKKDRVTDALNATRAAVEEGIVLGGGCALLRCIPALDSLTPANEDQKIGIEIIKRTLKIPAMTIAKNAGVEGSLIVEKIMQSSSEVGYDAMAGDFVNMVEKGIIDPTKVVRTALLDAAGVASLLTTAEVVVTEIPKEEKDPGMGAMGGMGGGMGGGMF
Sequence of HSP60/HSP10 (P61604 whole entry, further chain): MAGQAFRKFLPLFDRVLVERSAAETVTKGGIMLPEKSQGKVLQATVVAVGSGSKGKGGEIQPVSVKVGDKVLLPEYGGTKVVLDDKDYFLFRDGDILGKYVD

Structure (SMILES)	IC50 [1] [µM]	IC50 [2] [µM]	IC50 [3] [µM]	IC50 [4] [µM]	inhibition at 200 µM [5] [%]	IC50 [6] [µM]	IC50 [7] [µM]	IC50 [8] [µM]	IC50 [9] [µM]	IC50 [10] [µM]	CC50 at 48 h [11] [µM]	CC50 at 48 h [12] [µM]	EC50 [13] [µM]
COc1ccc(Cl)cc1S(=O)(=O)Nc1ccc(-c2nc3ccccc3o2)cc1	29	21	28	37	0	> 100	> 63	83	59	> 100	42	75	–
COc1ccc(S(=O)(=O)Nc2ccc3oc(-c4ccccc4)nc3c2)cc1	73	46	50	37	75	> 100	> 63	–	–	> 100	53	91	167
O=S(=O)(Nc1ccc(-c2nc3ccccc3o2)cc1)c1ccccc1F	85	55	80	70	8	> 100	> 63	180	> 100	> 100	> 100	> 100	–
O=S(=O)(Nc1ccc(-c2nc3cc(NS(=O)(=O)c4cccc(F)c4)ccc3o2)cc1)c1cccc(F)c1	13	36	32	31	48	–	–	–	–	–	–	–	> 200
CS(=O)(=O)Nc1ccc(-c2nc3cc(NS(C)(=O)=O)ccc3o2)cc1	> 100	> 100	> 100	> 100	62	–	–	–	–	–	–	–	> 200
O=S(=O)(Nc1ccc(-c2nc3cc(NS(=O)(=O)c4ccccc4Br)ccc3o2)cc1)c1ccccc1Br	20	24	28	31	50	–	–	–	–	–	–	–	> 200
Cc1cccc(S(=O)(=O)Nc2ccc3oc(-c4ccccc4)nc3c2)c1	63	53	57	39	82	> 100	> 63	–	–	> 100	38	69	161
N#Cc1cccc(S(=O)(=O)Nc2ccc(-c3nc4cc(NS(=O)(=O)c5cccc(C#N)c5)ccc4o3)cc2)c1	33	37	48	44	65	–	–	–	–	–	–	–	> 200
O=S(=O)(Nc1ccc(-c2nc3ccccc3o2)cc1)c1cccc(O)c1	79	> 100	> 100	84	61	> 100	> 63	–	–	62	97	> 100	189
O=S(=O)(Nc1ccc(-c2nc3ccccc3o2)cc1)c1ccc(O)cc1	93	70	> 100	81	77	> 100	> 63	–	–	78	> 100	> 100	> 200
N#Cc1ccccc1S(=O)(=O)Nc1ccc(-c2nc3cc(NS(=O)(=O)c4ccccc4C#N)ccc3o2)cc1	18	56	69	47	85	–	–	–	–	–	–	–	113
O=S(=O)(Nc1ccc2oc(-c3ccccc3)nc2c1)c1cccc(F)c1	93	71	> 100	42	56	> 100	> 63	–	–	> 100	41	68	> 200
O=S(=O)(Nc1ccc(-c2nc3cc(NS(=O)(=O)c4cccc5nonc45)ccc3o2)cc1)c1cccc2nonc12	8.8	34	58	40	76	–	–	–	–	–	–	–	> 200
COc1ccc(S(=O)(=O)Nc2ccc(-c3nc4ccccc4o3)cc2)cc1	61	42	53	45	72	> 100	> 63	–	–	> 100	86	> 100	179
COc1cccc(S(=O)(=O)Nc2ccc(-c3nc4ccccc4o3)cc2)c1	67	51	67	48	74	> 100	> 63	–	–	80	84	> 100	156
Nc1ccc(S(=O)(=O)Nc2ccc(-c3nc4cc(NS(=O)(=O)c5ccc(N)cc5)ccc4o3)cc2)cc1	16	27	32	41	51	–	–	–	–	–	–	–	> 200
Nc1ccccc1S(=O)(=O)Nc1ccc(-c2nc3cc(NS(=O)(=O)c4ccccc4N)ccc3o2)cc1	17	34	25	51	58	–	–	–	–	–	–	–	> 200
